Values after ≈ are worked out from the molar mass of the structure shown. Active and inactive are the calls of the source. The rule behind the calls is not given here.
Legend:
Type in all cases: functional
[1] = Antifungal activity against Candida viswanathii NBRC10321 at 400 ug/ml after 24 hrs by twofold serial dilution method
In short: (§1)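 Compounds were first screened at a single concentration of 400 against each fungus. MIC values were then determined only for selected compounds.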

[2] = tested on: Saccharomyces cerevisiae; experiment: Antifungal activity against Saccharomyces cerevisiae X2180-1A after 24 hrs by twofold serial dilution method; in short: as §1
[3] = tested on: Aspergillus oryzae; experiment: Antifungal activity against Aspergillus oryzae 1-Murasaki-1 after 24 hrs by twofold serial dilution method; conditions: 1-Murasaki-1, 24 h; in short: as §1

SMILES	Activity [1]	MIC [2] [µg/mL]	MIC [3] [µg/mL]
CCCCCCCCCCCCNC(=O)[C@@H]1CC(=O)N[C@H](CO)C(=O)N[C@H](Cc2ccc(O)cc2)C(=O)N[C@H](CC(N)=O)C(=O)NCC(=O)N[C@H](CC(N)=O)C(=O)N[C@@H](CO)C(=O)N[C@@H](CC(N)=O)C(=O)N1	inactive		
CCCCCCCCCCCCCCCCNC(=O)[C@H]1CC(=O)N[C@H](CO)C(=O)N[C@H](Cc2ccc(O)cc2)C(=O)N[C@H](CC(N)=O)C(=O)NCC(=O)N[C@@H](CC(N)=O)C(=O)N[C@@H](CO)C(=O)N[C@@H](CC(N)=O)C(=O)N1	inactive		
CCCCCCCCCCCCNC(=O)[C@@H]1CC(=O)N[C@H](CO)C(=O)N[C@H](Cc2ccc(O)cc2)C(=O)N[C@H](CC(N)=O)C(=O)NCC(=O)N[C@@H](CC(N)=O)C(=O)N[C@H](CO)C(=O)N[C@H](CC(N)=O)C(=O)N1	inactive		
CCCCCCCCCCCCNC(=O)[C@H]1CC(=O)N[C@H](CO)C(=O)N[C@H](Cc2ccc(O)cc2)C(=O)N[C@H](CC(N)=O)C(=O)NCC(=O)N[C@H](CC(N)=O)C(=O)N[C@@H](CO)C(=O)N[C@@H](CC(N)=O)C(=O)N1	inactive		
CCCCCCCCCCCCNC(=O)[C@H]1CC(=O)N[C@H](CO)C(=O)N[C@H](Cc2ccc(O)cc2)C(=O)N[C@H](CC(N)=O)C(=O)NCC(=O)N[C@H](CC(N)=O)C(=O)N[C@@H](CO)C(=O)N[C@H](CC(N)=O)C(=O)N1	inactive	400 (≈ 392 µM)	200 (≈ 196 µM)
CCCCCCCCNC(=O)[C@@H]1CC(=O)N[C@H](CO)C(=O)N[C@H](Cc2ccc(O)cc2)C(=O)N[C@H](CC(N)=O)C(=O)NCC(=O)N[C@@H](CC(N)=O)C(=O)N[C@@H](CO)C(=O)N[C@@H](CC(N)=O)C(=O)N1	inactive		
CCCCCCCCCCCCNC(=O)[C@H]1CC(=O)N[C@H](CO)C(=O)N[C@H](Cc2ccc(O)cc2)C(=O)N[C@H](CC(N)=O)C(=O)NCC(=O)N[C@@H](CC(N)=O)C(=O)N[C@@H](CO)C(=O)N[C@H](CC(N)=O)C(=O)N1	inactive	> 400	200 (≈ 196 µM)
CCCCCCCCCCCCNC(=O)[C@H]1CC(=O)N[C@H](CO)C(=O)N[C@H](Cc2ccc(O)cc2)C(=O)N[C@H](CC(N)=O)C(=O)NCC(=O)N[C@@H](CC(N)=O)C(=O)N[C@H](CO)C(=O)N[C@@H](CC(N)=O)C(=O)N1	inactive		
CCCCCCCCCCCCNC(=O)[C@H](CC(=O)N[C@H](CO)C(=O)N[C@H](Cc1ccc(O)cc1)C(=O)N[C@H](CC(N)=O)C(=O)NCC(=O)N[C@@H](CC(N)=O)C(=O)N[C@@H](CO)C(=O)O)NC(=O)[C@@H](N)CC(N)=O	inactive		
CCCCCCCCCCCCNC(=O)[C@H](CC(=O)N[C@H](CO)C(=O)N[C@H](Cc1ccc(O)cc1)C(=O)N[C@H](CC(N)=O)C(=O)O)NC(=O)[C@H](CC(N)=O)NC(=O)[C@H](CO)NC(=O)[C@H](CC(N)=O)NC(=O)CN	inactive		
CCCCCCCCCCCCNC(=O)[C@@H]1CC(=O)N[C@H](CO)C(=O)N[C@H](Cc2ccc(O)cc2)C(=O)N[C@H](CC(N)=O)C(=O)NCC(=O)N[C@@H](CC(N)=O)C(=O)N[C@@H](CO)C(=O)N[C@H](CC(N)=O)C(=O)N1	inactive		
CCCCCCCCCCCCNC(=O)[C@H](CC(=O)N[C@H](CO)C(=O)N[C@H](Cc1ccc(O)cc1)C(=O)N[C@H](CC(N)=O)C(=O)NCC(=O)N[C@@H](CC(N)=O)C(=O)O)NC(=O)[C@H](CC(N)=O)NC(=O)[C@@H](N)CO	inactive		
CCCCCCCCCCCCNC(=O)[C@H](CC(=O)N[C@H](CO)C(=O)N[C@H](Cc1ccc(O)cc1)C(=O)N[C@H](CC(N)=O)C(=O)NCC(=O)O)NC(=O)[C@H](CC(N)=O)NC(=O)[C@H](CO)NC(=O)[C@@H](N)CC(N)=O	inactive		
CCCCCCCCCCCCNC(=O)[C@H]1CC(=O)N[C@H](CO)C(=O)N[C@H](Cc2ccc(O)cc2)C(=O)N[C@H](CC(N)=O)C(=O)NCC(=O)N[C@H](CC(N)=O)C(=O)N[C@H](CO)C(=O)N[C@H](CC(N)=O)C(=O)N1	inactive	100 (≈ 98.1 µM)	200 (≈ 196 µM)
CCCCCCCCCCCCNC(=O)[C@@H]1CC(=O)N[C@H](CO)C(=O)N[C@H](Cc2ccc(O)cc2)C(=O)N[C@H](CC(N)=O)C(=O)NCC(=O)N[C@@H](CC(N)=O)C(=O)N[C@H](CO)C(=O)N[C@@H](CC(N)=O)C(=O)N1	inactive		
CCCCCCCCCCCCNC(=O)[C@@H]1CC(=O)N[C@H](CO)C(=O)N[C@H](Cc2ccc(O)cc2)C(=O)N[C@H](CC(N)=O)C(=O)NCC(=O)N[C@H](CC(N)=O)C(=O)N[C@@H](CO)C(=O)N[C@H](CC(N)=O)C(=O)N1	inactive		
CCCCCCCCCCCCNC(=O)[C@H]1CC(=O)N[C@H](CO)C(=O)N[C@H](Cc2ccc(O)cc2)C(=O)N[C@H](CC(N)=O)C(=O)NCC(=O)N[C@H](CC(N)=O)C(=O)N[C@H](CO)C(=O)N[C@@H](CC(N)=O)C(=O)N1	inactive	100 (≈ 98.1 µM)	200 (≈ 196 µM)
CCCCCCCCCCCCNC(=O)[C@H]1CC(=O)N[C@H](CO)C(=O)N[C@H](Cc2ccc(O)cc2)C(=O)N[C@H](CC(N)=O)C(=O)NCC(=O)N[C@@H](CC(N)=O)C(=O)N[C@@H](CO)C(=O)N[C@@H](CC(N)=O)C(=O)N1	inactive	50 (≈ 49.1 µM)	50 (≈ 49.1 µM)
CCCCCCCCCCCCCCCCNC(=O)[C@@H]1CC(=O)N[C@H](CO)C(=O)N[C@H](Cc2ccc(O)cc2)C(=O)N[C@H](CC(N)=O)C(=O)NCC(=O)N[C@@H](CC(N)=O)C(=O)N[C@@H](CO)C(=O)N[C@@H](CC(N)=O)C(=O)N1	inactive		
C[C@@H]1[C@H](O)[C@@H](C)/C=C/C=C/C=C/C=C/C=C/C=C/C=C/[C@H](O[C@@H]2O[C@H](C)[C@@H](O)[C@H](N)[C@@H]2O)C[C@@H]2O[C@](O)(C[C@@H](O)C[C@@H](O)[C@H](O)CC[C@@H](O)C[C@@H](O)CC(=O)O[C@H]1C)C[C@H](O)[C@H]2C(=O)O [AMPHOTERICIN B]		1 (≈ 1.08 µM)	
CCCCCCCCCCCCNC(=O)[C@@H]1CC(=O)N[C@H](CO)C(=O)N[C@H](Cc2ccc(O)cc2)C(=O)N[C@H](CC(N)=O)C(=O)NCC(=O)N[C@@H](CC(N)=O)C(=O)N[C@@H](CO)C(=O)N[C@@H](CC(N)=O)C(=O)N1	inactive	25 (≈ 24.5 µM)	50 (≈ 49.1 µM)
CCCCCCCCCCCCNC(=O)[C@H]1CC(=O)N[C@H](CO)C(=O)N[C@H](Cc2ccc(O)cc2)C(=O)N[C@H](CC(N)=O)C(=O)NCC(=O)N[C@@H](CC(N)=O)C(=O)N[C@H](CO)C(=O)N[C@H](CC(N)=O)C(=O)N1	inactive	400 (≈ 392 µM)	200 (≈ 196 µM)
CCCCCCCCCCCCNC(=O)[C@@H]1CC(=O)N[C@H](CO)C(=O)N[C@H](Cc2ccc(O)cc2)C(=O)N[C@H](CC(N)=O)C(=O)NCC(=O)N[C@H](CC(N)=O)C(=O)N[C@H](CO)C(=O)N[C@@H](CC(N)=O)C(=O)N1	inactive		
CCCCCCCCCCCCNC(=O)[C@H](CC(=O)N[C@H](CO)C(=O)O)NC(=O)[C@H](CC(N)=O)NC(=O)[C@H](CO)NC(=O)[C@H](CC(N)=O)NC(=O)CNC(=O)[C@@H](CC(N)=O)NC(=O)[C@H](N)Cc1ccc(O)cc1	inactive		
CCCCCCCCCCCCNC(=O)[C@H](CC(=O)N[C@H](CO)C(=O)N[C@H](Cc1ccc(O)cc1)C(=O)O)NC(=O)[C@H](CC(N)=O)NC(=O)[C@H](CO)NC(=O)[C@H](CC(N)=O)NC(=O)CNC(=O)[C@H](N)CC(N)=O	inactive		
CCCCCCCCCCCCNC(=O)[C@@H]1CC(=O)N[C@H](CO)C(=O)N[C@H](Cc2ccc(O)cc2)C(=O)N[C@H](CC(N)=O)C(=O)NCC(=O)N[C@H](CC(N)=O)C(=O)N[C@H](CO)C(=O)N[C@H](CC(N)=O)C(=O)N1	inactive	> 400	200 (≈ 196 µM)
CCCCCCCCNC(=O)[C@H]1CC(=O)N[C@H](CO)C(=O)N[C@H](Cc2ccc(O)cc2)C(=O)N[C@H](CC(N)=O)C(=O)NCC(=O)N[C@@H](CC(N)=O)C(=O)N[C@@H](CO)C(=O)N[C@@H](CC(N)=O)C(=O)N1	inactive		
